Each structure is given as a SMILES string.

For series [1], the system named is Platelet. The experiment in a line: Antiplatelet activity in human platelet rich plasma assessed as inhibition of arachidonic acid-induced platelet aggregation at 100 uM preincubated for 5 mins followed by arachidonic acid addition measured for 3 mins by aggregometric analysis relative to control. Format: functional. In a few lines:
(§1)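 Citrated venous blood (3.2% citrate, 1:9) from healthy donors free of antiplatelet drugs for 10 days; PRP from 800 rpm 10 min spin, PPP from 1500 rpm 10 min; count set to 3.8 × 10^5 platelets […]. PRP stirred at 1100 rpm, 37 °C; compound in DMSO (1% carrier) 5 min before agonist (AA final 700 μM; collagen 5 μg ml−1). Turbidimetric read, triplicate; % inhibition versus DMSO-treated maximum aggregation.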

Series [2] deals with HCT-116. The series can be described thus: Cytotoxicity against human HCT116 cells after 72 hrs by SRB assay. In kind it is functional, cell-based. In outline:
(§2)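 Cells cultured in DMEM with 10% FBS, 1% non-essential amino acids, penicillin/streptomycin, 37 °C, 5% CO2. 2000–3000 cells per well seeded, grown 24 h, then exposed 72 h to compound (DMSO) at 40, 20, 10, 5, 2.5 μM. TCA fixation, 0.4% SRB stain, unbound dye washed off with 1% acetic acid, bound dye dissolved in 10 mM Tris base, absorbance 515 nm. IC50 against DMSO controls, triplicate.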

Series [3] concerns Platelet. The series can be described thus: Antiplatelet activity in human platelet rich plasma assessed as inhibition of collagen-induced platelet aggregation at 100 uM preincubated for 5 mins followed by arachidonic acid addition measured for 3 mins by aggregometric analysis relative to control. Format: functional. In outline: as §1
Series [4] concerns MCF7. The experiment in a line: Cytotoxicity against human MCF7 cells after 72 hrs by SRB assay. Format: functional, cell-based. In a few lines:
as §2

The subject of series [5] is Huh-7. The experiment in a line: Cytotoxicity against human HuH7 cells after 72 hrs by SRB assay. In kind it is functional, cell-based. In outline: as §2
In series [6] the target is T1, COX1 (Prostaglandin G/H synthase 1) (Ovis aries, UniProt P05979).
T1 sequence (P05979 whole entry): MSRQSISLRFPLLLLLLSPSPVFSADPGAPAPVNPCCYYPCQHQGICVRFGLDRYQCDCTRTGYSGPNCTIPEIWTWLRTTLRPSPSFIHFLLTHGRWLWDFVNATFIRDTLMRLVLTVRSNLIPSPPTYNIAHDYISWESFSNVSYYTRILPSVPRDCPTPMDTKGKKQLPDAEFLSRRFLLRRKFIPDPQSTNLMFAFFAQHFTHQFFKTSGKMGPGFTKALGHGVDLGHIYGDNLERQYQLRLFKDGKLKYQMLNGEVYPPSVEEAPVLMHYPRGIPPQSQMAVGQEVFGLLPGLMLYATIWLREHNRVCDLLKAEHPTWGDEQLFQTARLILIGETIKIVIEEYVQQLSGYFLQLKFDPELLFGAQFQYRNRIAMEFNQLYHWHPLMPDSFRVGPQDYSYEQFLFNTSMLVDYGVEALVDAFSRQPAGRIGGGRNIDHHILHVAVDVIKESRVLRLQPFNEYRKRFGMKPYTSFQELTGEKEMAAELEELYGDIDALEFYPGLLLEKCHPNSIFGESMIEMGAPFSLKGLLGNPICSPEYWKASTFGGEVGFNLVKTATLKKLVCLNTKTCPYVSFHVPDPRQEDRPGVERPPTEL
The experiment in a line: Inhibition of sheep COX1 at 10 uM assessed as reduction in PGE2 formation using arachidonic acid as substrate by enzyme immunoassay relative to control. The conditions noted are these: probe arachidonic acid. In a few lines:
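Recombinant ovine COX-1, test agent at 10 μM, arachidonic acid as substrate. PGE2 formed is measured by competitive EIA (PGE2–acetylcholinesterase tracer, monoclonal anti-PGE2, Ellman's reagent, absorbance 412 nm) and quantified from an 8-point PGE2 standard curve. Result given as % inhibition of enzyme activity.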

Series [7] deals with Platelet. The series can be described thus: Antiplatelet activity in human platelet rich plasma assessed as inhibition of arachidonic acid-induced platelet aggregation preincubated for 5 mins followed by arachidonic acid addition measured for 3 mins by aggregometric analysis. Format: functional, cell-based.
The mark [8] stands for this setting: Homo sapiens, HCT-116, 72 h, read-out: IC50.
Setting [9] is: Homo sapiens, Huh-7, 72 h, read-out: IC50.
The mark [10] stands for this setting: Homo sapiens, MCF7, 72 h, read-out: IC50.

In the case of `CS(=O)(=O)c1ccc(-n2cc(/C=C/C(=O)NCCc3ccncc3)c(-c3cccnc3)n2)cc1`, the inhibition (as a rule, the relative decrease from the control value, in per cent) at 100 µM in series [1] came to 100%; in series [3], 71.8%. Also, the concentration for half-maximal inhibition (IC50) (usually the concentration at which inhibition is half-maximal) is 19.8 µM in series [2] (setting [8]), “Not Active” in series [4] (mcf7), 38.7 µM in series [5] (setting [9]) and 21.4 µM in series [7]. For the same compound, the inhibition at 10 µM in series [6] stood at 7.95%.
For the compound `O=C(/C=C/c1cn(-c2ccccc2)nc1-c1ccncc1)NCCc1cccnc1`, the inhibition at 100 µM in series [1] was 93.7%; in series [3], 86.9%. Besides, the IC50 in series [2] (setting [8]) is 14.6 µM; in series [4] (setting [10]), 16.1 µM; in series [5] (huh-7), “Not Active”; in series [7], 29.1 µM. Further, the inhibition at 10 µM in series [6] came out at 9.37%.
As to `CS(=O)(=O)c1ccc(-n2cc(/C=C/C(=O)NCCc3ccccn3)c(-c3cccnc3)n2)cc1`, the inhibition at 100 µM amounted to 90.7% in series [1] and 78.7% in series [3]. The IC50 entry in series [2] (hct-116) was “Not Active”; in series [4] (setting [10]), 14.3 µM; in series [5] (huh-7), “Not Active”; in series [7], 10.1 µM. Besides, in series [6], the inhibition at 10 µM was found to be 54.6%.
Take `CS(=O)(=O)c1ccc(-n2cc(/C=C/C(=O)NCc3cccnc3)c(-c3cccnc3)n2)cc1`: the inhibition at 100 µM in series [1] was 90%; in series [3], 64.1%. In addition, the half-maximal inhibitory concentration (IC50) result is “Not Active” in series [2] (hct-116), “Not Active” in series [4] (mcf7), “Not Active” in series [5] (huh-7) and 49.8 µM in series [7]. For the same compound, the inhibition at 10 µM in series [6] was determined as 13.1%.
`O=C(/C=C/c1cn(-c2ccccc2)nc1-c1ccncc1)NCCCn1ccnc1`: the inhibition at 100 µM was 90.6% in series [1] and 88.9% in series [3]. The IC50 in series [2] (setting [8]) is 18.5 µM; in series [4] (mcf7), “Not Active”; in series [5] (setting [9]), 6.8 µM; in series [7] it was 33.6 µM. Moreover, the inhibition at 10 µM in series [6] stood at 12.6%.
As for `O=C(/C=C/c1cn(-c2ccccc2)nc1-c1ccncc1)NCCc1ccccn1`, the values for the inhibition at 100 µM in series [1] and in series [3] were 100% and 41.9%, respectively. Further, the concentration for half-maximal inhibition (IC50) entry in series [2] (hct-116) is “Not Active”; in series [4] (setting [10]), 12.2 µM; in series [5] (setting [9]) it was 27.3 µM; in series [7], 32.8 µM. In addition, in series [6], the inhibition at 10 µM worked out at 13.1%.

(Values after ChEMBL document CHEMBL4257497, “Design, synthesis and biological evaluation of novel 1,3-diarylpyrazoles as cyclooxygenase inhibitors, antiplatelet and anticancer agents” (Medchemcomm, 2018).)
